# Assay results taken from ChEMBL document CHEMBL1208737, “Synthesis and in vitro evaluation of N-alkyl-3-hydroxy-3-(2-imino-3-methyl-5-oxoimidazolidin-4-yl)indolin-2-one analogs as potential anticancer agents” (2010).
# Tests used:
# Assay type in all cases: functional
# DU-145 = assay: Growth inhibition of human DU145 cells by sulforhodamine B assay; settings: for CC50: read-out: LC50 (the source's name)
# In short: (§1)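 Five-dose response testing across a 57-line human tumour panel (leukemia, non-small cell lung, colon, CNS, melanoma, ovarian, renal, prostate, breast), done after a single-dose primary screen run per the NCI method. Effect plotted against log10 molar drug concentration for each cell line. GI50 is the concentration giving a 50% reduction in net protein increase versus control cells.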
# NCI-H522 = assay: Growth inhibition of human NCI-H522 cells by sulforhodamine B assay; in short: as §1
# M14 = assay: Growth inhibition of human M14 cells by sulforhodamine B assay; in short: as §1
# UACC-62 = assay: Growth inhibition of human UACC62 cells by sulforhodamine B assay; settings: for CC50: read-out: LC50 (the source's name)
# In short: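 Part of a 57-line human tumour cell panel run at five doses. Growth effect was plotted against log10 molar drug concentration for each cell line. GI50 is the concentration giving a 50% reduction in net protein increase relative to untreated control cells, read from the dose-response curve.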
# NCI-H460 = assay: Growth inhibition of human NCI-H460 cells by sulforhodamine B assay; in short: as §1
# SK-MEL-2 = assay: Growth inhibition of human SK-MEL-2 cells by sulforhodamine B assay; settings: for CC50: read-out: LC50 (the source's name); in short: as §1
# MDA-MB-231 = assay: Growth inhibition of human MDA-MB-231 cells by sulforhodamine B assay; settings: for CC50: read-out: LC50 (the source's name); in short: as §1
# KM12 = assay: Growth inhibition of human KM12 cells by sulforhodamine B assay; settings: for CC50: read-out: LC50 (the source's name); in short: as §1
# 786-0 = assay: Growth inhibition of human 786-0 cells by sulforhodamine B assay; settings: for CC50: read-out: LC50 (the source's name); in short: as §1
# RXF 393 = assay: Growth inhibition of human RXF393 cells by sulforhodamine B assay; settings: for CC50: read-out: LC50 (the source's name); in short: as §1
# [1] = Growth inhibition of human […] cells by sulforhodamine B assay; settings: for CC50: read-out: LC50 (the source's name); in short: as §1
# ACHN = assay: Growth inhibition of human ACHN cells by sulforhodamine B assay; settings: for CC50: read-out: LC50 (the source's name); in short: as §1
# MDA-MB-435 = assay: Growth inhibition of human MDA-MB-435 cells by sulforhodamine B assay; settings: for CC50: read-out: LC50 (the source's name); in short: as §1
# MDA-MB-468 = assay: Growth inhibition of human MDA-MB-468 cells by sulforhodamine B assay; in short: as §1
Compound,GI50 (DU-145) [µM],CC50 (DU-145) [µM],GI50 (NCI-H522) [µM],LC50 (concentration killing 50% of cells) (NCI-H522) [µM],GI50 (M14) [µM],LC50 (M14) [µM],GI50 (UACC-62) [µM],CC50 (UACC-62) [µM],GI50 (NCI-H460) [µM],LC50 (NCI-H460) [µM],GI50 (SK-MEL-2) [µM],CC50 (SK-MEL-2) [µM],GI50 (MDA-MB-231) [µM],CC50 (MDA-MB-231) [µM],GI50 (KM12) [µM],CC50 (KM12) [µM],GI50 (786-0) [µM],CC50 (786-0) [µM],GI50 (RXF 393) [µM],CC50 (RXF 393) [µM],other results
COc1ccc(CN2C(=O)C(O)(C3C(=O)NC(=N)N3C)c3cc(Cl)ccc32)cc1 (stereo unspecified),3.76,74.6,1.86,20.5,3.59,61.4,23.4,> 100,26.8,> 100,10.4,96,8.55,> 100,2.05,30,3.44,43,6.29,> 100,GI50 [1]: 2.62 µM; CC50 [1]: > 100 µM; GI50 (ACHN): 20.4 µM; CC50 (ACHN): > 100 µM; GI50 (MDA-MB-435): 6.12 µM; CC50 (MDA-MB-435): 93.1 µM; GI50 (MDA-MB-468): 2.29 µM; LC50 (concentration causing 50% net cell kill) (MDA-MB-468): > 100 µM
COc1ccc(CN2C(=O)C(O)(C3C(=O)NC(=N)N3C)c3ccccc32)cc1 (stereo unspecified),21.4,> 100,3.65,> 100,4.93,> 100,27.7,> 100,29,> 100,95.2,> 100,19.4,> 100,2.87,80.4,23,> 100,7.4,> 100,GI50 [1]: 2.87 µM; CC50 [1]: > 100 µM; GI50 (ACHN): > 100 µM; CC50 (ACHN): > 100 µM; GI50 (MDA-MB-435): 10.6 µM; CC50 (MDA-MB-435): > 100 µM; GI50 (MDA-MB-468): 11.6 µM; LC50 (concentration causing 50% net cell kill) (MDA-MB-468): > 100 µM
